{
  "source": "ChEMBL document CHEMBL4261538",
  "about": "“Synthesis and molecular docking studies of xanthone attached amino acids as potential antimicrobial and anti-inflammatory agents” (Medchemcomm, 2017)",
  "key": {"[1]": {"system": "Erythrocyte", "assay": "Anti-inflammatory activity in human RBC assessed as inhibition of hypotonic solution-induced hemolysis after 10 mins by spectrophotometric method", "type": "functional, cell-based", "summary_of_the_method": "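Human blood (heparinized) washed with 0.9% saline, packed cells made into a 40% v/v stock in isotonic phosphate buffer (154 mM NaCl, 10 mM sodium phosphate, pH 7.4). Stock RBC mixed with hypotonic buffer (50 mM NaCl, 10 mM phosphate, pH 7.4) plus sample at 20–100 µg mL⁻¹.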"}, "[2]": {"system": "Fusarium oxysporum", "assay": "Antifungal activity against Fusarium oxysporum at 100 ug/ml incubated for 48 hrs by agar well diffusion method", "type": "functional", "settings": "read-out: DIZ", "summary_of_the_method": "(§1)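 Compounds dissolved in DMSO at 5 mg mL⁻¹ and 5–20 µL added to 6 mm wells, giving 25, 50, 75, 100 µg per well. Bavistin was the positive control and DMSO the negative control. Plates incubated at 28 °C for 48 h, then inhibition zone diameter (mm) measured. Values are means of three determinations.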"}, "[3]": {"system": "Aspergillus niger", "assay": "Antifungal activity against Aspergillus niger at 25 ug/ml incubated for 48 hrs by agar well diffusion method", "type": "functional", "settings": "read-out: DIZ", "summary_of_the_method": "as §1"}, "[4]": {"system": "Aspergillus niger", "assay": "Antifungal activity against Aspergillus niger at 50 ug/ml incubated for 48 hrs by agar well diffusion method", "type": "functional", "settings": "read-out: DIZ", "summary_of_the_method": "as §1"}, "[5]": {"system": "Aspergillus niger", "assay": "Antifungal activity against Aspergillus niger at 75 ug/ml incubated for 48 hrs by agar well diffusion method", "type": "functional", "settings": "read-out: DIZ", "summary_of_the_method": "as §1"}, "[6]": {"system": "Fusarium oxysporum", "assay": "Antifungal activity against Fusarium oxysporum at 50 ug/ml incubated for 48 hrs by agar well diffusion method", "type": "functional", "settings": "read-out: DIZ", "summary_of_the_method": "as §1"}, "[7]": {"system": "Candida albicans", "assay": "Antifungal activity against Candida albicans at 100 ug/ml incubated for 48 hrs by agar well diffusion method", "type": "functional", "settings": "read-out: DIZ", "summary_of_the_method": "as §1"}, "[8]": {"system": "Klebsiella pneumoniae", "assay": "Antibacterial activity against Klebsiella pneumoniae at 100 ug/ml incubated for 24 hrs by agar well diffusion method", "type": "functional", "settings": "read-out: DIZ", "summary_of_the_method": "(§2)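 Bacteria grown in nutrient broth at 37 °C for 24 h, then subcultured at room temperature. Compounds dissolved in DMSO at 5 mg mL⁻¹ and 5–20 µL added to 6 mm wells, giving 25, 50, 75, 100 µg per well. Gentamicin was the positive control and DMSO the negative control. Plates held at 37 °C for 24 h, then inhibition zone diameter (mm) measured. Values are means of three determinations.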"}, "[9]": {"system": "Escherichia coli", "assay": "Antibacterial activity against Escherichia coli at 50 ug/ml incubated for 24 hrs by agar well diffusion method", "type": "functional", "settings": "read-out: DIZ", "summary_of_the_method": "as §2"}, "[10]": {"system": "Staphylococcus aureus", "assay": "Antibacterial activity against Staphylococcus aureus at 75 ug/ml incubated for 24 hrs by agar well diffusion method", "type": "functional", "settings": "read-out: DIZ", "summary_of_the_method": "as §2"}, "[11]": {"system": "Bacillus subtilis", "assay": "Antibacterial activity against Bacillus subtilis at 50 ug/ml incubated for 24 hrs by agar well diffusion method", "type": "functional", "settings": "read-out: DIZ", "summary_of_the_method": "as §2"}, "[12]": {"system": "Klebsiella pneumoniae", "assay": "Antibacterial activity against Klebsiella pneumoniae at 25 ug/ml incubated for 24 hrs by agar well diffusion method", "type": "functional", "settings": "read-out: DIZ", "summary_of_the_method": "as §2"}, "[13]": {"system": "Klebsiella pneumoniae", "assay": "Antibacterial activity against Klebsiella pneumoniae at 50 ug/ml incubated for 24 hrs by agar well diffusion method", "type": "functional", "settings": "read-out: DIZ", "summary_of_the_method": "as §2"}, "[14]": {"system": "Bacillus subtilis", "assay": "Antibacterial activity against Bacillus subtilis at 75 ug/ml incubated for 24 hrs by agar well diffusion method", "type": "functional", "settings": "read-out: DIZ", "summary_of_the_method": "as §2"}, "[15]": {"system": "Candida albicans", "assay": "Antifungal activity against Candida albicans at 75 ug/ml incubated for 48 hrs by agar well diffusion method", "type": "functional", "settings": "read-out: DIZ", "summary_of_the_method": "as §1"}, "[16]": {"system": "Escherichia coli", "assay": "Antibacterial activity against Escherichia coli at 25 ug/ml incubated for 24 hrs by agar well diffusion method", "type": "functional", "settings": "read-out: DIZ", "summary_of_the_method": "as §2"}, "[17]": {"system": "Staphylococcus aureus", "assay": "Antibacterial activity against Staphylococcus aureus at 100 ug/ml incubated for 24 hrs by agar well diffusion method", "type": "functional", "settings": "read-out: DIZ", "summary_of_the_method": "as §2"}, "[18]": {"system": "Aspergillus niger", "assay": "Antifungal activity against Aspergillus niger at 100 ug/ml incubated for 48 hrs by agar well diffusion method", "type": "functional", "settings": "read-out: DIZ", "summary_of_the_method": "as §1"}, "[19]": {"system": "Klebsiella pneumoniae", "assay": "Antibacterial activity against Klebsiella pneumoniae at 75 ug/ml incubated for 24 hrs by agar well diffusion method", "type": "functional", "settings": "read-out: DIZ", "summary_of_the_method": "as §2"}, "[20]": {"system": "Escherichia coli", "assay": "Antibacterial activity against Escherichia coli at 75 ug/ml incubated for 24 hrs by agar well diffusion method", "type": "functional", "settings": "read-out: DIZ", "summary_of_the_method": "as §2"}, "[21]": {"system": "Bacillus subtilis", "assay": "Antibacterial activity against Bacillus subtilis at 100 ug/ml incubated for 24 hrs by agar well diffusion method", "type": "functional", "settings": "read-out: DIZ", "summary_of_the_method": "as §2"}, "[22]": {"system": "Fusarium oxysporum", "assay": "Antifungal activity against Fusarium oxysporum at 75 ug/ml incubated for 48 hrs by agar well diffusion method", "type": "functional", "settings": "read-out: DIZ", "summary_of_the_method": "as §1"}, "[23]": {"system": "Fusarium oxysporum", "assay": "Antifungal activity against Fusarium oxysporum at 25 ug/ml incubated for 48 hrs by agar well diffusion method", "type": "functional", "settings": "read-out: DIZ", "summary_of_the_method": "as §1"}, "[24]": {"system": "Escherichia coli", "assay": "Antibacterial activity against Escherichia coli at 100 ug/ml incubated for 24 hrs by agar well diffusion method", "type": "functional", "settings": "read-out: DIZ", "summary_of_the_method": "as §2"}, "[25]": {"system": "Staphylococcus aureus", "assay": "Antibacterial activity against Staphylococcus aureus at 50 ug/ml incubated for 24 hrs by agar well diffusion method", "type": "functional", "settings": "read-out: DIZ", "summary_of_the_method": "as §2"}, "[26]": {"system": "Staphylococcus aureus", "assay": "Antibacterial activity against Staphylococcus aureus at 25 ug/ml incubated for 24 hrs by agar well diffusion method", "type": "functional", "settings": "read-out: DIZ", "summary_of_the_method": "as §2"}, "[27]": {"system": "Candida albicans", "assay": "Antifungal activity against Candida albicans at 25 ug/ml incubated for 48 hrs by agar well diffusion method", "type": "functional", "settings": "read-out: DIZ", "summary_of_the_method": "as §1"}, "[28]": {"system": "Bacillus subtilis", "assay": "Antibacterial activity against Bacillus subtilis at 25 ug/ml incubated for 24 hrs by agar well diffusion method", "type": "functional", "settings": "read-out: DIZ", "summary_of_the_method": "as §2"}, "[29]": {"system": "Candida albicans", "assay": "Antifungal activity against Candida albicans at 50 ug/ml incubated for 48 hrs by agar well diffusion method", "type": "functional", "settings": "read-out: DIZ", "summary_of_the_method": "as §1"}},
  "data": [
    {"smiles": "CC(C)C[C@H](N)C(=O)Oc1ccc2c(=O)c3ccccc3oc2c1.Cl", "values": [
      {"measurement": "IC50", "setting": "[1]", "result": 70, "unit": "µg/mL"},
      {"measurement": "zone of inhibition at 100 µg/mL", "setting": "[2]", "result": 19, "unit": "mm"},
      {"measurement": "zone of inhibition at 25 µg/mL", "setting": "[3]", "result": 10, "unit": "mm"},
      {"measurement": "zone of inhibition at 50 µg/mL", "setting": "[4]", "result": 14, "unit": "mm"},
      {"measurement": "zone of inhibition at 75 µg/mL", "setting": "[5]", "result": 19, "unit": "mm"},
      {"measurement": "zone of inhibition at 50 µg/mL", "setting": "[6]", "result": 13, "unit": "mm"},
      {"measurement": "zone of inhibition at 100 µg/mL", "setting": "[7]", "result": 21, "unit": "mm"},
      {"measurement": "zone of inhibition at 100 µg/mL", "setting": "[8]", "result": 26, "unit": "mm"},
      {"measurement": "zone of inhibition at 50 µg/mL", "setting": "[9]", "result": 14, "unit": "mm"},
      {"measurement": "zone of inhibition at 75 µg/mL", "setting": "[10]", "result": 15, "unit": "mm"},
      {"measurement": "zone of inhibition at 50 µg/mL", "setting": "[11]", "result": 19, "unit": "mm"},
      {"measurement": "zone of inhibition at 25 µg/mL", "setting": "[12]", "result": 10, "unit": "mm"},
      {"measurement": "zone of inhibition at 50 µg/mL", "setting": "[13]", "result": 16, "unit": "mm"},
      {"measurement": "zone of inhibition at 75 µg/mL", "setting": "[14]", "result": 24, "unit": "mm"},
      {"measurement": "zone of inhibition at 75 µg/mL", "setting": "[15]", "result": 19, "unit": "mm"},
      {"measurement": "zone of inhibition at 25 µg/mL", "setting": "[16]", "result": 8, "unit": "mm"},
      {"measurement": "zone of inhibition at 100 µg/mL", "setting": "[17]", "result": 21, "unit": "mm"},
      {"measurement": "zone of inhibition at 100 µg/mL", "setting": "[18]", "result": 22, "unit": "mm"},
      {"measurement": "zone of inhibition at 75 µg/mL", "setting": "[19]", "result": 22, "unit": "mm"},
      {"measurement": "zone of inhibition at 75 µg/mL", "setting": "[20]", "result": 20, "unit": "mm"},
      {"measurement": "zone of inhibition at 100 µg/mL", "setting": "[21]", "result": 29, "unit": "mm"},
      {"measurement": "zone of inhibition at 75 µg/mL", "setting": "[22]", "result": 17, "unit": "mm"},
      {"measurement": "zone of inhibition at 25 µg/mL", "setting": "[23]", "result": 9, "unit": "mm"},
      {"measurement": "zone of inhibition at 100 µg/mL", "setting": "[24]", "result": 24, "unit": "mm"},
      {"measurement": "zone of inhibition at 50 µg/mL", "setting": "[25]", "result": 12, "unit": "mm"},
      {"measurement": "zone of inhibition at 25 µg/mL", "setting": "[26]", "result": 9, "unit": "mm"},
      {"measurement": "zone of inhibition at 25 µg/mL", "setting": "[27]", "result": 10, "unit": "mm"},
      {"measurement": "zone of inhibition at 25 µg/mL", "setting": "[28]", "result": 13, "unit": "mm"},
      {"measurement": "zone of inhibition at 50 µg/mL", "setting": "[29]", "result": 15, "unit": "mm"}
    ]}
  ]
}
